Results as given in ChEMBL document CHEMBL1153722, “Design, synthesis, and characterization of peptide-based rab geranylgeranyl transferase inhibitors” (J Med Chem, 2009).
Where “and” joins values, the source holds several entries; their conditions need not be identical. Identical values can stand only once. Square brackets hold non-standard residues; d marks the D form. Peptide text beside a SMILES is read from it. * marks the point of attachment. Hydrocinnamoyl = O=C(CCc1ccccc1)*; Undecanoyl = CCCCCCCCCCC(=O)*; pGlu = O=C1CC[C@@H](C(=O)O)N1; Nicotinoyl = O=C(c1cccnc1)*; Ac6c = NC1(C(=O)O)CCCCC1; Cbz = O=C(OCc1ccccc1)*; NHBn = c1ccc(CN*)cc1

Organism: Rattus norvegicus
Assay: Inhibition of rat recombinant Rab geranylgeranyltransferase at 100 uM in presence of canine Rab7 and rat REP1 NBD-FPP based continuous fluorimetric assay
How it was run: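 Continuous fluorometric assay in 96/384-well format: 3 μM Rab7, 3 μM REP1, 9 μM NBD-FPP and 400 nM RabGGTase, with or without inhibitor. […] IC50 was calculated from three independent measurements.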
`CCCCCCCCCCC(=O)N[C@@H](Cc1c[nH]cn1)C(=O)N[C@@H](Cc1c[nH]cn1)C(=O)N[C@@H](Cc1ccc(O)cc1)C(=O)Nc1ccccn1` gave an inhibition of 70%. `O=C(/C=C/c1ccc(F)cc1)N[C@@H](CO)C(=O)N[C@@H](Cc1ccccc1)C(=O)N[C@@H](CO)C(=O)N1CCOCC1` was tested, and the inhibition was 75%. `NCCCC[C@H](NC(=O)CCc1ccccc1)C(=O)N[C@@H](Cc1c[nH]cn1)C(=O)N[C@@H](CO)C(=O)NC1CCCCC1` gave an inhibition of 98%. `CCC(C)OC(=O)[C@H](CCC(N)=O)NC(=O)[C@H](Cc1ccccc1)NC(=O)[C@@H](NC(=O)/C=C/c1ccccc1)[C@@H](C)O` (some centres undefined) showed an inhibition of 87%. Compound `CCCCCCCCCCCOc1ccc(C(=O)N[C@@H](Cc2c[nH]cn2)C(=O)N[C@@H](Cc2c[nH]cn2)C(=O)N[C@@H](Cc2c[nH]cn2)C(=O)OC)cc1` has an inhibition of 87%. `CCCCCCCCCCCOc1ccc(C(=O)N[C@@H](Cc2c[nH]cn2)C(=O)N[C@@H](Cc2c[nH]cn2)C(=O)N[C@@H](Cc2c[nH]cn2)C(N)=O)cc1` gave an inhibition of 32%. `CCCCCCCCCCC(=O)N[C@@H](Cc1c[nH]cn1)C(=O)N[C@@H](Cc1cnc[nH]1)C(=O)N[C@@H](Cc1ccc(O)cc1)C(=O)NCC(O)CO` (some centres undefined) was tested, and the inhibition was 65%. Work on `CCCCCCCCCCCCCC(=O)N[C@@H](Cc1ccc(O)cc1)C(=O)N[C@@H](Cc1ccc(O)cc1)C(=O)N[C@@H](Cc1ccc(O)cc1)C(=O)N(C)OC` yielded an inhibition of 89%. Work on `C=CCOC(=O)[C@H](Cc1cn(C(c2ccccc2)(c2ccccc2)c2ccccc2)cn1)NC(=O)[C@H](Cc1ccccc1)NC(=O)CNC(=O)c1csc(-c2cccs2)n1` yielded an inhibition of 136%. Compound `CCCCCCCCCCC(=O)N[C@@H](Cc1ccc(O)cc1)C(=O)N[C@@H](Cc1c[nH]cn1)C(=O)N[C@@H](Cc1c[nH]cn1)C(=O)NOC(C)(C)C` has an inhibition of 47%. For `C[C@H](NC(=O)[C@@H](NC(=O)c1ccc(-c2ccccc2)cc1)[C@@H](C)O)C(=O)N[C@@H](CCC(=O)O)C(=O)O`, the inhibition was 96%. In the case of `CC(C)C[C@H](NC(=O)[C@H](COC(C)(C)C)NC(=O)[C@H](Cc1ccccc1)NC(=O)/C=C/c1ccc(F)cc1)C(=O)Nc1nccs1`, the inhibition is reported as 112%. For `COC(=O)[C@H](Cc1cn(C(c2ccccc2)(c2ccccc2)c2ccccc2)cn1)NC(=O)[C@H](Cc1ccccc1)NC(=O)CNC(=O)c1csc(-c2cccs2)n1`, the inhibition was 69%. `O=C(/C=C/c1ccc(F)cc1)N[C@@H](CO)C(=O)N[C@@H](Cc1ccccc1)C(=O)N[C@@H](CO)C(=O)NCc1ccccc1` was tested, and the inhibition was 100%. In the case of `CCCCCCCCCCC(=O)N[C@@H](Cc1c[nH]cn1)C(=O)N[C@@H](Cc1c[nH]cn1)C(=O)N[C@@H](CO)C(=O)NOC(C)(C)C`, the inhibition is reported as 52%. `CCCCOC(=O)[C@H](Cc1ccc(O)cc1)NC(=O)CNC(=O)[C@H](Cc1ccc(O)cc1)NC(=O)CCc1ccc(F)cc1` was tested, and the inhibition was 47%. With `NC(=O)CC[C@H](NC(=O)[C@H](Cc1ccccc1)NC(=O)CNC(=O)CCc1ccccc1)C(=O)NCc1ccccc1` (Hydrocinnamoyl-Gly-Phe-Gln-NHBn) the inhibition was 85%. Work on `O=C(CNC(=O)c1csc(-c2ccccc2)n1)N[C@@H](Cc1ccccc1)C(=O)N[C@@H](Cc1cn(C(c2ccccc2)(c2ccccc2)c2ccccc2)cn1)C(=O)O` yielded an inhibition of 71%. For `NCCOC(=O)[C@H](Cc1ccc(O)cc1)NC(=O)CCNC(=O)[C@H](Cc1c[nH]cn1)NC(=O)OCc1ccccc1`, the inhibition was 100%. With `COC(=O)NNC(=O)[C@H](CCC(=O)O)NC(=O)[C@H](NC(=O)[C@@H]1CCCN1C(=O)c1ccc([N+](=O)[O-])c(NC(C)=O)c1)C(C)C` the inhibition was 101%. `O=C(/C=C/c1ccccc1)N[C@@H](Cc1ccccc1)C(=O)N[C@@H](Cc1ccccc1)C(=O)N[C@@H](Cc1ccc(O)cc1)C(=O)NC1CCCCC1` gave an inhibition of 71%. `CCCCCCCCCC(=O)N[C@@H](Cc1c[nH]cn1)C(=O)N[C@@H](Cc1cnc[nH]1)C(=O)N[C@@H](Cc1ccc(O)cc1)C(=O)OCCN` gave an inhibition of 29%. `CCCCCCCCCCOc1ccc(C(=O)N[C@@H](Cc2c[nH]c3ccccc23)C(=O)N[C@@H](Cc2c[nH]cn2)C(=O)N[C@@H](Cc2c[nH]cn2)C(=O)OC)cc1` gave an inhibition of 56%. `C[C@@H](O)[C@H](NC(=O)/C=C/c1ccccc1)C(=O)N[C@@H](Cc1ccccc1)C(=O)N[C@@H](CCC(N)=O)C(=O)NCCO` gave an inhibition of 118%. For `C[C@@H](O)[C@H](NC(=O)/C=C/c1ccccc1)C(=O)N[C@@H](Cc1ccccc1)C(=O)N[C@@H](CCC(N)=O)C(=O)Nc1cccc(Br)n1`, the inhibition was 83%. Work on `CCCCCCCCCCCCCCCC(=O)N[C@@H](Cc1ccc(O)cc1)C(=O)N[C@@H](Cc1ccc(O)cc1)C(=O)N[C@@H](Cc1ccc(O)cc1)C(=O)NCc1ccc(F)cc1F` yielded an inhibition of 92%. For `C[C@@H](NC(=O)CCc1ccccc1)C(=O)N[C@@H](Cc1ccccc1)C(=O)N[C@@H](CCC(N)=O)C(=O)NC1CCCCC1`, the inhibition was 44%. In the case of `CCCCCCCCCCCOc1ccc(C(=O)N[C@@H](Cc2ccc(O)cc2)C(=O)N[C@@H](Cc2ccc(O)cc2)C(=O)N[C@@H](Cc2ccc(O)cc2)C(N)=O)cc1`, the inhibition is reported as 103%. Compound `CC[C@H](C)[C@H](NC(=O)c1ccc(-c2ccccc2)cc1)C(=O)N[C@@H](C(=O)N[C@@H](CCC(N)=O)C(=O)NNC(=O)OC)C(C)C` has an inhibition of 99%. Compound `O=C(CCc1ccccc1)N[C@@H](CO)C(=O)N[C@@H](Cc1ccccc1)C(=O)N[C@@H](CO)C(=O)Nc1ccc(N2CCOCC2)cc1` has an inhibition of 95%. In the case of `COC(=O)[C@H](Cc1ccc(O)cc1)NC(=O)CNC(=O)[C@H](Cc1c[nH]cn1)NC(=O)OCc1ccccc1` (Cbz-His-Gly-Tyr-OMe), the inhibition is reported as 70%. With `O=C(N[C@@H](Cc1c[nH]cn1)C(=O)N[C@@H](Cc1ccc(O)cc1)C(=O)N[C@@H](Cc1ccccc1)C(=O)O)OCc1ccc(OCc2ccccc2)cc1` the inhibition was 53%. `CCCCCCCCCCC(=O)N[C@@H](Cc1ccc(O)cc1)C(=O)N[C@@H](Cc1c[nH]cn1)C(=O)N[C@@H](Cc1c[nH]cn1)C(=O)OC` (Undecanoyl-Tyr-His-His-OMe) gave an inhibition of 32%. `CCCCCCCCCCOc1ccc(C(=O)N[C@@H](Cc2c[nH]cn2)C(=O)N[C@@H](Cc2c[nH]cn2)C(=O)N[C@@H](CO)C(=O)NCCCn2ccnc2)cc1` showed an inhibition of 52%. With `CC(C)C[C@H](NC(=O)[C@@H]1CCCN1C(=O)/C=C/c1ccccc1)C(=O)N[C@@H](Cc1ccccc1)C(=O)NCc1ccc(F)cc1F` the inhibition was 26%. `O=C(N[C@@H](Cc1ccc(O)cc1)C(=O)N[C@@H](Cc1ccc(O)cc1)C(=O)N[C@@H](Cc1ccc(O)cc1)C(=O)Nc1ccc(F)cc1F)c1ccc(F)cc1F` showed an inhibition of 97%. With `CC(C)C[C@H](NC(=O)/C=C/c1ccccc1)C(=O)N[C@@H](Cc1ccccc1)C(=O)N[C@@H](Cc1ccccc1)C(=O)Nc1ccc([N+](=O)[O-])cc1Cl` the inhibition was 104%. `CC(C)(C)Oc1ccc(C[C@H](NC(=O)c2coc(-c3ccccc3)n2)C(=O)NCC(=O)N[C@@H](Cc2ccccc2)C(=O)O)cc1` gave an inhibition of 82%. `O=C(CNC(=O)[C@H](Cc1ccc(O)cc1)NC(=O)c1ccc(F)cc1)N[C@@H](Cc1ccc(O)cc1)C(=O)NCc1ccccc1` gave an inhibition of 60%. In the case of `NC(=O)CC[C@H](NC(=O)[C@H](Cc1ccccc1)NC(=O)[C@H](CO)NC(=O)CCc1ccccc1)C(N)=O` (Hydrocinnamoyl-Ser-Phe-Gln-NH2), the inhibition is reported as 106%. `CC(C)C[C@H](NC(=O)[C@H](CO)NC(=O)[C@H](Cc1ccccc1)NC(=O)CCc1ccccc1)C(N)=O` showed an inhibition of 100%. `C[C@H](NC(=O)[C@@H](NC(=O)c1ccc(-c2ccccc2)cc1)[C@@H](C)O)C(=O)N[C@@H](CCC(=O)O)C(=O)NN` showed an inhibition of 89%. In the case of `CCCCCCCCCCCCCC(=O)OC[C@H](NC(=O)[C@H](Cc1ccccc1)NC(=O)[C@H](CCCCNC(=O)c1csc(-c2cccnc2)n1)NC(=O)c1csc(-c2cccnc2)n1)C(=O)O`, the inhibition is reported as 67%. Work on `CC[C@H](C)[C@H](NC(=O)[C@H](Cc1ccccc1)NC(=O)c1cccnc1)C(=O)N[C@@H](CCCNC(=N)N)C(N)=O` (Nicotinoyl-Phe-Ile-Arg-NH2) yielded an inhibition of 79%. Compound `C=CCCCCCCCCCOC(=O)[C@H](CO)NC(=O)CNC(=O)[C@H](Cc1ccccc1)NC(=O)c1coc(-c2ccccc2)n1` has an inhibition of 5%. Compound `CC(C)(C)Oc1ccc(C[C@H](NC(=O)c2coc(-c3ccccc3)n2)C(=O)NCC(=O)N[C@@H](Cc2cn(C(c3ccccc3)(c3ccccc3)c3ccccc3)cn2)C(=O)O)cc1` has an inhibition of 94%. For `CC(C)C[C@H](NC(=O)[C@@H]1CCC(=O)N1)C(=O)N[C@@H](CCCCN)C(=O)NC1(C(=O)O)CCCCC1` ([pGlu]LK[Ac6c]-OH), the inhibition was 102% and 98%. In the case of `COC(=O)[C@H](Cc1ccc(O)cc1)NC(=O)CCNC(=O)[C@H](Cc1c[nH]cn1)NC(=O)OCc1ccccc1`, the inhibition is reported as 72%. `COC(=O)[C@H](CO)NC(=O)CNC(=O)[C@H](Cc1ccccc1)NC(=O)c1csc(-c2cccs2)n1` gave an inhibition of 123%. In the case of `O=C(N[C@@H](CO)C1=N[C@H](C(=O)O)CO1)c1coc(-c2ccccc2)n1`, the inhibition is reported as 93%. `CC(C)(C)Oc1ccc(C[C@H](NC(=O)CNC(=O)[C@H](Cc2ccc(OC(C)(C)C)cc2)NC(=O)c2coc(-c3ccccc3)n2)C(=O)O)cc1` gave an inhibition of 75%. `CCCCCCCCCCCOc1ccc(C(=O)N[C@@H](Cc2c[nH]cn2)C(=O)N[C@@H](Cc2ccc(O)cc2)C(=O)N[C@@H](Cc2ccccc2)C(=O)N(C)OC)cc1` showed an inhibition of 65%. With `CCCCCCCCCCOc1ccc(C(=O)N[C@@H](Cc2c[nH]cn2)C(=O)N[C@@H](Cc2c[nH]cn2)C(=O)N[C@@H](CO)C(=O)OCCN)cc1` the inhibition was 70%. In the case of `CN(C(=O)[C@@H](Cc1c[nH]cn1)NC(=O)OCc1ccccc1)[C@@H](Cc1ccc(O)cc1)C(=O)N[C@@H](Cc1ccccc1)C(=O)O`, the inhibition is reported as 34%. `CC[C@H](C)[C@H](NC(=O)[C@H](Cc1ccccc1)NC(=O)c1cccnc1)C(=O)N[C@@H](CCCNC(=N)N)C(=O)O` (Nicotinoyl-Phe-Ile-Arg-OH) was tested, and the inhibition was 119%. In the case of `CCCCCCCCCCC(=O)N[C@@H](Cc1c[nH]cn1)C(=O)N[C@@H](Cc1ccccc1)C(=O)N[C@@H](Cc1ccc(O)cc1)C(=O)N(C)OC`, the inhibition is reported as 76%. For `CC(C)C[C@H](NC(=O)[C@H](COC(C)(C)C)NC(=O)[C@H](Cc1ccccc1)NC(=O)c1ccc(-c2ccccc2)cc1)C(N)=O`, the inhibition was 48%. `CCCCCCCCCCCOC(=O)[C@H](CO)NC(=O)CNC(=O)[C@H](CO)NC(=O)/C=C/c1ccc(F)cc1` showed an inhibition of 70%. `CC(C)C[C@H](NC(=O)[C@H](CO)NC(=O)[C@H](Cc1ccccc1)NC(=O)CCc1ccccc1)C(=O)OCCCl` was tested, and the inhibition was 97%.
